The source made the active and inactive calls. No cut-off for these calls is given here.
What was measured:
[1] = Antiangiogenic activity in MAEC assessed as inhibition of cell proliferation after 5 days by Coulter counting analysis; assay type: functional; conditions: Mus musculus, 120 h
Summary of the method: (§1)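 Cells seeded at 10,000 cells per cm2; after 16 h given fresh medium containing test compounds. Trypsinized on day 5 and counted by Coulter counter. […] Tumour lines kept in DMEM with 10 mM Hepes and 10% FBS.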

[2] = Antiangiogenic activity in BAEC assessed as inhibition of cell proliferation after 5 days by Coulter counting analysis; assay type: functional, cell-based; conditions: Bos taurus, 120 h; summary of the method: as §1
HeLa = assay: Cytostatic activity against human HeLa cells after 5 days by Coulter counting analysis; assay type: functional, cell-based; conditions: 120 h; summary of the method: as §1
MCF7 = assay: Cytostatic activity against human MCF7 cells after 5 days by Coulter counting analysis; assay type: functional, cell-based; conditions: MCF7, 120 h; summary of the method: as §1
Gallus gallus [3] = organism: Gallus gallus; assay: Antiangiogenic activity in chicken embryo chorioallantoic membrane model assessed as inhibition of VEGF-induced angiogenesis at 50 nmol after 2 days by photographic analysis
[4] = Antiangiogenic activity in MAEC assessed as inhibition of cell migration-associated wound closure at 50 uM after 8 hrs imaging analysis; assay type: functional; conditions: Mus musculus
Summary of the method: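 Confluent MAEC monolayers wounded with a 1.0-mm wide tip, then incubated in fresh medium with 10% FCS plus compound (10 and 50 μM). At 8 h, wounds photographed; cells invading the wound quantified by computerized analysis of digitized images. Results as mean ± SEM.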

Gallus gallus [5] = organism: Gallus gallus; assay: Antiangiogenic activity in chicken embryo chorioallantoic membrane model assessed as complete inhibition of VEGF-induced angiogenesis at 50 nmol after 2 days by photographic analysis

IC50 (HeLa)	IC50 (MCF7)	Structure (SMILES)	IC50 [1]	IC50 [2]	inhibition (Gallus gallus [3])	inhibition at 50 µM [4]	inhibition (Gallus gallus [5])
–	–	O=C(O)/C=C/c1cn(-c2ccc(O)cc2)nc1-c1ccccc1	> 100 µM	–	–	–	–
37 µM	38 µM	O=Cc1cn(-c2ccc(O)cc2)nc1-c1ccc(O)cc1	44 µM	32 µM	48%	–	–
–	–	O=c1c2cn(-c3ccc(O)cc3)nc2c2cc(O)c(O)cc2n1O	–	–	Active	–	–
79 µM	47 µM	O=Cc1cn(-c2ccc(O)cc2)nc1-c1ccccc1	> 100 µM	64 µM	inactive	–	–
–	–	O=C(O)/C=C/c1cn(-c2ccc(O)cc2)nc1-c1cccc(O)c1	> 100 µM	–	–	–	–
38 µM	25 µM	O=c1c2cn(-c3ccc(O)cc3)nc2c2ccc(O)cc2n1O	42 µM	52 µM	Active	–	–
–	–	CCOC(=O)/C=C/c1cn(-c2ccc(O)cc2)nc1-c1ccc(O)cc1	25 µM	–	–	–	–
–	–	O=C(O)/C=C/c1cn(-c2ccc(O)cc2)nc1-c1ccc(O)cc1	> 100 µM	–	–	–	–
–	–	O=C(O)/C=C/c1cn(-c2ccc(O)cc2)nc1-c1ccc(O)c(O)c1	> 100 µM	–	–	–	–
–	–	CCOC(=O)/C=C/c1cn(-c2ccc(O)cc2)nc1-c1ccccc1	29 µM	–	–	–	–
–	–	CCOC(=O)/C=C/c1cn(-c2ccc(O)cc2)nc1-c1cc(O)ccc1O	12 µM	–	–	–	–
–	–	CCOC(=O)/C=C/c1cn(-c2ccc(O)cc2)nc1-c1ccc(O)c(O)c1	6.2 µM	–	–	–	–
≥ 100 µM	≥ 100 µM	O=Cc1cn(-c2ccc(O)cc2)nc1-c1cc(O)ccc1O	43 µM	≥ 100 µM	Toxic	–	–
39 µM	24 µM	O=Cc1cn(-c2ccc(O)cc2)nc1-c1ccc(O)c(O)c1	12 µM	17 µM	Toxic	–	–
–	–	O=C(O)/C=C/c1cn(-c2ccc(O)cc2)nc1-c1cc(O)ccc1O	> 100 µM	–	–	–	–
37 µM	26 µM	O=c1c2cn(-c3ccc(O)cc3)nc2c2cc(O)ccc2n1O	25 µM	38 µM	64%	76%	Active
–	–	CCOC(=O)/C=C/c1cn(-c2ccc(O)cc2)nc1-c1cccc(O)c1	14 µM	–	–	–	–
–	–	O=c1c2cn(-c3ccc(O)cc3)nc2c2c(O)ccc(O)c2n1O	–	–	Active	–	–
8.9 µM	5.8 µM	O=c1c2cn(-c3ccc(O)cc3)nc2c2ccccc2n1O	7 µM	4.6 µM	Active	–	–
37 µM	29 µM	O=Cc1cn(-c2ccc(O)cc2)nc1-c1cccc(O)c1	42 µM	29 µM	50%	–	–

Source: ChEMBL document CHEMBL1165974, “Novel pyrazole derivatives: synthesis and evaluation of anti-angiogenic activity” (Bioorg Med Chem, 2010)
